Assay outcomes deposited in PubChem BioAssay by several laboratories.
HIF activator: HIF pathway transcriptional activation; U2OS HRE-luciferase reporter, luminescence; normalized: DMSO 0%, desferrioxamine 100%; activation, % at 7.5 µM (by protocol); actives 0.32% (n = 300,000); AID 1910;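 active = mean activation of at least 10% of the iron chelator positive control signal, with at least half of replicates also reaching 10%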
NR2E3 ag-1: activates human NR2E3 receptor; Q9Y5X4; CHO-S Gal4-NCOR/VP16-NR2E3 two-hybrid, luciferase; inhibition of corepressor binding, % at 3.98 µM; actives 0.35% (n = 360,000);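 active = inhibition above the mean of all tested compounds plus 3 SD, cut at about 70% in these data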;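 also: 0% = DMSO with NR2E3 transfected cells and 100% = cells lacking NR2E3 construct; higher means lower luciferase signal from less NR2E3 corepressor binding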
Target sequence (Q9Y5X4 whole entry, looked up, the tested form may be a part): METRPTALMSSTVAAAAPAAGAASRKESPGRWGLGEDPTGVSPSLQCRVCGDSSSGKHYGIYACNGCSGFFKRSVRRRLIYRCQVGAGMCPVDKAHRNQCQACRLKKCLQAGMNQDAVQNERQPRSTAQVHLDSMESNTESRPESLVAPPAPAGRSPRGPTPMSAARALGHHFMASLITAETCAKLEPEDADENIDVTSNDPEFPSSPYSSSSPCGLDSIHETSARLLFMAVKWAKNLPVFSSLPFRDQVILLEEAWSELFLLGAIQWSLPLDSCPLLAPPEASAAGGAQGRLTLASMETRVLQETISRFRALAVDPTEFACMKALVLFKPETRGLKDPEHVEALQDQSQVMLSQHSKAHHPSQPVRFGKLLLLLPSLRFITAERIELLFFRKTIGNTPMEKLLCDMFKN
TROY NFkB inh: TROY signaling inhibition; Q293 LMP1-TROYcd NF-kB luciferase reporter, 4 h; inhibition, % at 10 µM; actives 0.98% (n = 360,000);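 active = compounds whose plate-normalised and pattern-corrected inhibition of the luciferase reporter signal at the single screening dose is 50% or more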
LMP1 NFkB inh: inhibitors of Epstein-Barr LMP1-induced NF-kappaB reporter; actives 0.69% (n = 350,000); inhibition, % at 12.5 µM; AID 504558; LMP1-induced NF-kappaB luciferase reporter cells, luminescence; in the data active = inhibition above about 41%;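 also: 0% = neutral control wells and 100% = reference inhibitor control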
NR2E3 ag-2: activates human photoreceptor nuclear receptor NR2E3. actives 0.12% (n = 320,000). AID 2300. GST-NR2E3/biotin-RetCOR TR-FRET, 1536-well. Q9Y5X4. inhibition of corepressor binding, % at 4.78 µM;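 active = percent inhibition above the cutoff of mean plus 3 SD of all tested compounds, set per screening campaign, cut at about 20% in these data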;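 also: 0% = DMSO wells and 100% = biotin wells as full block of FRET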
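system = GST-tagged NR2E3 plus biotinylated RetCOR corepressor | input = 1.35 nM GST-NR2E3 | also added = 7 nM biotin-RetCOR | schedule = 5 h incubation at 4 °C | measured by = TR-FRET with europium anti-GST and streptavidin-D2, 340 nm excitation | read-out = percent loss of FRET ratio relative to control wells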
Numbers without * were called inactive; nt = no result shown. Only some compounds are listed: those with a hit (about 2% of all), similar ones and a draw of the others.

SMILES	HIF activator	NR2E3 ag-1	TROY NFkB inh	LMP1 NFkB inh	NR2E3 ag-2
COc1cccc(OC)c1-c1cnc(NC(C)=O)cn1	nt	-41	11	nt	nt
CCCOc1ccc(C(=O)Nc2cccnc2)cc1	4	-34	-44	-19	0
Cc1ccc2oc(C(=O)N(Cc3nccn3C)C(C)C)c(C)c2c1	0	6	-4	-3	-2
CCC(C)c1ccc(N(C(=O)c2ccco2)C(C(=O)NC2CCCC2)c2cccnc2)cc1 (configuration not stated)	0	-56	13	-49	3
COc1cc(C(C)=O)ccc1OCC(=O)Nc1ccc(C)c(S(=O)(=O)N2CCCCCC2)c1	nt	13	63*	26	4
CC(C)(C)Sc1ccccc1S(=O)(=O)C(C)(C)C	3	0	-4	-4	3
Cc1cccc(OCC(=O)O/N=C(\N)c2ccccn2)c1	3	-98	-62	-25	1
c1ccc(-c2cn3nc4c(nc3n2)CCCC4)cc1	-4	-97	6	64*	0
CC(C)=NOC(=O)c1c(C)noc1-c1snnc1C	60*	-46	3	-11	-2
C/C(=N\NC(=O)c1cccc(Br)c1)c1ccccn1	1	-28	-40	71*	3
Cc1ccccc1Nc1nc(N)nc(COC(=O)c2ccc(S(=O)(=O)N(C)C)cc2)n1	-1	-3	3	-1	-4
C=CCOc1ccc(/C=C2\SC(N)=NC2=O)cc1OC	12*	-13	-14	9	-3
COCCNC(=O)C(=O)NCC1OCCN1S(=O)(=O)c1cc(F)ccc1F (configuration not stated)	17*	-1	12	-1	0
O=S(=O)(Nc1nc2ccccc2nc1Nc1cccc(S(=O)(=O)N2CCCCC2)c1)c1ccccc1	-2	-18	68*	4	2
COC(=O)Cc1[nH]n(-c2nc3ccccc3s2)c(=O)c1C(C)=Nc1ccc(Cl)cc1	1	-17	44	38	1
CC(C)c1cc(C(=O)Nc2sc3c(c2C#N)CCC3)no1	0	-147	-54	-3	-5
COc1ccc(-c2cc3nc4n(c(=O)c3s2)CCCCC4)cc1	9	-164	2	-20	0
COc1ccc(C(C(=O)NC2CCCCC2)N(C(=O)CCl)c2ccc(C)cc2)cc1 (configuration not stated)	0	4	-2	47*	-2
Cc1cc2nc(-c3ccc(SCc4ccccc4C#N)nc3)[nH]c2cc1C	1	-46	64*	-8	4
CC(=NNC(=S)N(Cc1ccccn1)Cc1ccccn1)c1cnccn1	nt	-24	5	81*	nt
CCOC(=O)c1oc2ccc(S(=O)(=O)Nc3ccc4c(c3)n(C)c(=O)n4C)cc2c1C	0	77*	23	-17	-3
Cc1ccc(CN2CC(C(=O)Nc3nc(C)cs3)CC2=O)cc1 (configuration not stated)	nt	9	-3	-1	nt
Cc1cc(S(=O)(=O)c2ccc([N+](=O)[O-])cn2)ccc1Br	5	-12	72*	74*	0
Cc1ccc(S(=O)(=O)c2nc(-c3ccccc3Cl)oc2N(C)C)cc1	56*	13	3	4	0
Cc1ccccc1CN1C(=O)/C(=C\c2ccc(C(=O)NCCN3CCOCC3)cc2)Sc2ccccc21	0	46	46	7	2
SMILES	HIF activator	NR2E3 ag-1	TROY NFkB inh	LMP1 NFkB inh	NR2E3 ag-2
Cc1nc(-c2ccc(C(=O)Nc3ccccc3F)cc2)cs1	-1	-110	66*	20	2
CCCCn1c(N)c(N(CC(C)C)C(=O)CCCc2nc3ccccc3c(=O)[nH]2)c(=O)[nH]c1=O	0	3	-2	4	-2
CN1CCN(CCOc2ccc(Cc3ccccc3)cc2)CC1	1	-8	-4	48*	-1
Cc1cc(NC(=O)c2ccccc2)n(-c2nc3ccccc3[nH]2)n1	24*	0	14	-11	2
CC(=O)Nc1ccc(NC(=O)c2cccc(-c3cc4ccccc4oc3=O)c2)cc1	1	-97	-34	-39	-2
CCc1ccc(/C=C2\SC(=S)N(CCC(=O)Nc3cc(C)on3)C2=O)cc1	-1	-22	53*	6	3
Cc1ccc(CCNC(=O)Cc2ccc(NC3=NC4CS(=O)(=O)CC4S3)cc2)cc1 (configuration not stated)	0	-9	4	85*	2
COc1cccc(/C=N/Nc2nc3ccccc3n3cnnc23)c1	360*	-24	-47	-6	-5
CCN(CC)S(=O)(=O)c1ccc(Cl)c(NC(=O)COC(=O)c2ccc(O)cc2)c1	-1	-13	41	0	-3
Cc1cc(=O)oc(C)c1C(=O)NCCCN1CCN(c2ccc(F)cc2)CC1	0	-8	8	12	4
Cc1ccc(C)c(OCC(=O)O/N=C(\N)c2cccc([N+](=O)[O-])c2)c1	114*	3	-7	4	-1
O=C(/C=C/c1cccnc1)c1ccc([N+](=O)[O-])cc1	1	-54	21	0	1
COCCN(C(=O)COC(=O)/C=C/c1ccc2c(c1)OCO2)c1c(N)n(Cc2ccccc2)c(=O)[nH]c1=O	-1	-36	5	2	2
CN(C)Cc1c(C(C)(C)O)[nH]c2ccc(C(F)(F)F)cc12	nt	-10	-4	4	nt
Cc1cc(C)c2sc(NC(=O)C3CC3)nc2c1	2	-55	-32	48*	2
O=C(NC1CCCCCCC1)c1cnccn1	0	-24	-1	-16	-1
CC1=C(CC(=O)c2ccc(Cl)cc2)C(=O)c2ccccc2C1=O	1	-23	70*	-23	1
COc1ccc(S(=O)(=O)N2CCC(c3cc(-c4cccc5ccccc45)n[nH]3)CC2)cc1	11*	35	16	3	1
Cc1ccc2ncnc(Nc3cccc([N+](=O)[O-])c3)c2c1	1	-33	16	13	-1
Cc1cccc(NC(=O)c2ccc(N3C(=O)C4CCCCC4C3=O)cc2)c1C (configuration not stated)	0	-11	12	1	nt
Oc1cc(NCc2ccc(Cl)cc2)cc2cccnc12	nt	-25	-28	47*	nt
Cc1ccc(Cn2c(N)c(S(=O)(=O)c3cccs3)c3nc4ccccc4nc32)cc1	0	-16	63*	1	-1
OCCN1CCN(c2ncnc3c2ncn3[C@H]2CN(Cc3ccc(F)cc3)C[C@@H](CO)O2)CC1	nt	2	-2	nt	nt
CN(C)S(=O)(=O)c1cccc(NC(=O)COC(=O)c2ccc3ccccc3n2)c1	nt	-5	1	-6	nt
CN(C)CCNc1ncnc2c1ncn2[C@H]1CN(Cc2ccc(-c3ccccc3)cc2)C[C@@H](CO)O1	nt	-13	14	nt	nt
Cc1ccc(-c2nc(CS(=O)(=O)CC(=O)N3CCc4ccccc4C3)c(C)o2)cc1	0	36	23	-1	3
